Experimental data published in ChEMBL document CHEMBL2086296, “Synthesis of novel quinoline-2-one based chalcones of potential anti-tumor activity” (Eur J Med Chem, 2012).

Legend:
[1] = tested on: HOP-62; experiment: Cytotoxicity against human HOP62 cells after 24 hrs by SRB assay; type: functional; conditions: HOP-62, 24 h
Outline: (§1)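 NCI 60-line screen. Cells in RPMI 1640 with 5% FBS and 2 mM L-glutamine, seeded at 5,000–40,000 cells/well by doubling time, then incubated 24 h at 37 °C, 5% CO2 before dosing. Time-zero plates fixed with TCA at drug addition. DMSO stocks diluted in medium with gentamicin to five concentrations, […]. Protein read by SRB staining. GI50, TGI and LC50 derived relative to control and time-zero.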

[2] = tested on: NCI-H522; experiment: Cytotoxicity against human NCI-H522 cells after 24 hrs by SRB assay; type: functional; conditions: NCI-H522, 24 h; outline: as §1
[3] = tested on: COLO 205; experiment: Cytotoxicity against human COLO205 cells after 24 hrs by SRB assay; type: functional; conditions: COLO 205, 24 h; outline: as §1
[4] = tested on: HCT-116; experiment: Cytotoxicity against human HCT116 cells after 24 hrs by SRB assay; type: functional; conditions: HCT-116, 24 h; outline: as §1
[5] = tested on: HCT-15; experiment: Cytotoxicity against human HCT15 cells after 24 hrs by SRB assay; type: functional; conditions: HCT-15, 24 h; outline: as §1
[6] = tested on: HT-29; experiment: Cytotoxicity against human HT-29 cells after 24 hrs by SRB assay; type: functional; conditions: HT-29, 24 h; outline: as §1
[7] = tested on: SF-295; experiment: Cytotoxicity against human SF295 cells after 24 hrs by SRB assay; type: functional; conditions: SF-295, 24 h; outline: as §1
[8] = tested on: SK-MEL-2; experiment: (§2) Cytotoxicity against human SK-MEL-2 cells after 24 hrs by SRB assay; type: functional; conditions: SK-MEL-2, 24 h; outline: as §1
[9] = tested on: OVCAR-8; experiment: (§3) Cytotoxicity against human OVCAR8 cells after 24 hrs by SRB assay; type: functional; conditions: OVCAR-8, 24 h; outline: as §1
[10] = tested on: SN12C; experiment: (§4) Cytotoxicity against human SN12C cells after 24 hrs by SRB assay; type: functional; outline: as §1
[11] = tested on: MCF7; experiment: (§5) Cytotoxicity against human MCF7 cells after 24 hrs by SRB assay; type: functional; conditions: MCF7, 24 h; outline: as §1
[12] = tested on: MDA-MB-231; experiment: (§6) Cytotoxicity against human MDA-MB-231 cells after 24 hrs by SRB assay; type: functional; conditions: MDA-MB-231, 24 h; outline: as §1
[13] = tested on: T47D; experiment: Cytotoxicity against human T47D cells after 24 hrs by SRB assay; type: functional
Outline: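 NCI 60-cell screen. Cells are grown in RPMI 1640 with 5% FBS and 2 mM L-glutamine and seeded at 5,000–40,000 cells/well according to doubling time. They are preincubated 24 h at 37 °C in 5% CO2, and Tz plates are TCA-fixed at drug addition. Drug stock is in DMSO, diluted in medium with gentamicin, and tested at five concentrations (100, 10, 1.0, 0.1, […]). Protein is read by SRB staining. GI50, TGI and LC50 are derived relative to time-zero and control wells.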

[14] = tested on: CCRF-CEM; experiment: Cytotoxicity against human CCRF-CEM cells after 24 hrs by SRB assay; type: cell-based
Outline: (§7)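 NCI 60-cell screen. Cells grown in RPMI 1640 with 5% FBS and 2 mM L-glutamine, seeded at 5,000–40,000 cells/well, preincubated 24 h at 37 °C in 5% CO2. Drug stock in DMSO, diluted in medium with gentamicin; five final concentrations, 100, 10, 1.0, 0.1 and […]. Time-zero plates were TCA-fixed. Protein read by SRB staining; GI50, TGI and LC50 taken relative to time-zero.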

[15] = tested on: HL-60; experiment: Cytotoxicity against human HL60 cells after 24 hrs by SRB assay; type: cell-based; conditions: hl-60, 24 h; outline: as §7
[16] = tested on: MOLT-4; experiment: Cytotoxicity against human MOLT4 cells after 24 hrs by SRB assay; type: cell-based; conditions: molt-4, 24 h; outline: as §7
[17] = tested on: NCI-H23; experiment: Cytotoxicity against human NCI-H23 cells after 24 hrs by SRB assay; type: cell-based; conditions: nci-h23, 24 h; outline: as §7
[18] = tested on: NCI-H460; experiment: Cytotoxicity against human NCI-H460 cells after 24 hrs by SRB assay; type: cell-based; conditions: nci-h460, 24 h; outline: as §7
[19] = tested on: HOP-92; experiment: Cytotoxicity against human HOP92 cells after 24 hrs by SRB assay; type: cell-based; conditions: hop-92, 24 h; outline: as §7
[20] = tested on: KM12; experiment: Cytotoxicity against human KM12 cells after 24 hrs by SRB assay; type: cell-based; conditions: km12, 24 h; outline: as §7
[21] = tested on: SF-539; experiment: Cytotoxicity against human SF539 cells after 24 hrs by SRB assay; type: cell-based; conditions: sf-539, 24 h; outline: as §7
[22] = tested on: SF-268; experiment: Cytotoxicity against human SF268 cells after 24 hrs by SRB assay; type: cell-based; conditions: sf-268, 24 h; outline: as §7
[23] = tested on: SNB-75; experiment: Cytotoxicity against human SNB75 cells after 24 hrs by SRB assay; type: cell-based; conditions: snb-75, 24 h
Outline: (§8)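 NCI 60-cell-line screen: cells grown in RPMI 1640 with 5% FBS and 2 mM L-glutamine, seeded at 5,000–40,000 cells/well by doubling time, and preincubated 24 h at 37 °C in 5% CO2. Time-zero plates were TCA-fixed. DMSO stocks were diluted in medium with gentamicin to five concentrations (100, 10, 1.0, 0.1, […]). Protein was read by SRB, and GI50, TGI and LC50 were derived against time-zero.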

[24] = tested on: RPMI-8226; experiment: Cytotoxicity against human RPMI8226 cells after 24 hrs by SRB assay; type: functional; conditions: RPMI-8226, 24 h; outline: as §1
[25] = tested on: UACC-62; experiment: Cytotoxicity against human UACC62 cells after 24 hrs by SRB assay; type: cell-based; conditions: uacc-62, 24 h; outline: as §8
[26] = tested on: SK-MEL-2; experiment: as §2; type: cell-based; conditions: sk-mel-2, 24 h; outline: as §7
[27] = tested on: OVCAR-3; experiment: Cytotoxicity against human OVCAR3 cells after 24 hrs by SRB assay; type: cell-based; conditions: ovcar-3, 24 h; outline: as §7
[28] = tested on: OVCAR-8; experiment: as §3; type: cell-based; conditions: ovcar-8, 24 h; outline: as §7
[29] = tested on: ACHN; experiment: Cytotoxicity against human ACHN cells after 24 hrs by SRB assay; type: cell-based; outline: as §7
[30] = tested on: SN12C; experiment: as §4; type: cell-based; outline: as §8
[31] = tested on: DU-145; experiment: Cytotoxicity against human DU145 cells after 24 hrs by SRB assay; type: cell-based; conditions: du-145, 24 h; outline: as §7
[32] = tested on: MCF7; experiment: as §5; type: cell-based; conditions: mcf7, 24 h; outline: as §7
[33] = tested on: MDA-MB-231; experiment: as §6; type: cell-based; conditions: mda-mb-231, 24 h; outline: as §7
[34] = Cytotoxicity against human Hs 578T cells after 24 hrs by SRB assay; type: cell-based; outline: as §7
[35] = tested on: OVCAR-4; experiment: (§9) Cytotoxicity against human OVCAR4 cells after 24 hrs by SRB assay; type: functional; conditions: OVCAR-4, 24 h; outline: as §1
[36] = tested on: 786-0; experiment: (§10) Cytotoxicity against human 786-0 cells after 24 hrs by SRB assay; type: functional; conditions: 786-0, 24 h; outline: as §1
[37] = tested on: OVCAR-4; experiment: as §9; type: cell-based; conditions: ovcar-4, 24 h; outline: as §7
[38] = tested on: SK-OV-3; experiment: Cytotoxicity against human SKOV3 cells after 24 hrs by SRB assay; type: cell-based; conditions: sk-ov-3, 24 h; outline: as §8
[39] = tested on: 786-0; experiment: as §10; type: cell-based; conditions: 786-0, 24 h; outline: as §7

## O=C(/C=C/c1cc2ccccc2[nH]c1=O)c1ccc(O)cc1
[1]
  GI50: 2.62 µM
  TGI: 8.17 µM
[2]
  GI50: 1.7 µM
  TGI: 3.29 µM
[3]
  GI50: 4.05 µM
  TGI: 19.7 µM
[4]
  GI50: 1.94 µM
  TGI: 4.38 µM
[5]
  GI50: 2.71 µM
  TGI: 12.8 µM
[6]
  GI50: 3.61 µM
  TGI: 12.1 µM
[7]
  GI50: 7.04 µM
  TGI: 44 µM
[8]
  GI50: 4.13 µM
  TGI: 13.6 µM
[9]
  GI50: 3.23 µM
  TGI: 21.1 µM
[10]
  GI50: 3.48 µM
  TGI: 16 µM
[11]
  GI50: 3.49 µM
  TGI: 16.8 µM
[12]
  GI50: 2.31 µM
  TGI: 15 µM
[13]
  GI50: 4.19 µM
  TGI: 20.4 µM
[14]
  LC50: > 100 µM
[15]
  LC50: > 100 µM
[16]
  LC50: > 100 µM
[17]
  LC50: > 100 µM
[18]
  LC50: > 100 µM
[19]
  LC50: > 100 µM
[20]
  LC50: 15.4 µM
[21]
  LC50: 61.674 µM
[22]
  LC50: > 100 µM
[23]
  LC50: 55 µM
[24]
  GI50: 3.2 µM
  TGI: 24.8 µM
[25]
  LC50: 39.6 µM
[26]
  LC50: 48.3 µM
[27]
  LC50: 35 µM
[28]
  LC50: > 100 µM
[29]
  LC50: 34 µM
[30]
  LC50: > 100 µM
[31]
  LC50: 38 µM
[32]
  LC50: 82.9 µM
[33]
  LC50: > 100 µM
[34]
  LC50: > 100 µM

## O=C(/C=C/c1cc2ccccc2[nH]c1=O)/C=C/c1cc2ccccc2[nH]c1=O
[1]
  GI50: 3.65 µM
  TGI: > 100 µM
[2]
  GI50: 2.52 µM
[3]
  GI50: 2.89 µM
  TGI: > 100 µM
[4]
  GI50: 0.131 µM
  TGI: 0.299 µM
[5]
  GI50: 2.02 µM
  TGI: > 100 µM
[6]
  GI50: 0.483 µM
  TGI: 1.78 µM
[7]
  GI50: 2.64 µM
[8]
  GI50: > 100 µM
  TGI: > 100 µM
[35]
  GI50: 2.06 µM
  TGI: > 100 µM
[9]
  GI50: 2.6 µM
  TGI: > 100 µM
[10]
  GI50: 2.66 µM
  TGI: > 100 µM
[36]
  GI50: 2.75 µM
  TGI: 6.82 µM
[11]
  GI50: 0.327 µM
  TGI: > 100 µM
[12]
  GI50: 3.49 µM
  TGI: > 100 µM
[13]
  GI50: 3.27 µM
  TGI: > 100 µM
[14]
  LC50: > 100 µM
[15]
  LC50: > 100 µM
[16]
  LC50: > 100 µM
[17]
  LC50: > 100 µM
[18]
  LC50: > 100 µM
[19]
  LC50: > 100 µM
[20]
  LC50: 5.12 µM
[21]
  LC50: > 100 µM
[22]
  LC50: > 100 µM
[24]
  GI50: 0.341 µM
  TGI: > 100 µM
[25]
  LC50: > 100 µM
[26]
  LC50: > 100 µM
[27]
  LC50: > 100 µM
[37]
  LC50: > 100 µM
[28]
  LC50: > 100 µM
[38]
  LC50: > 100 µM
[29]
  LC50: > 100 µM
[30]
  LC50: > 100 µM
[39]
  LC50: > 100 µM
[31]
  LC50: > 100 µM
[32]
  LC50: > 100 µM
[33]
  LC50: > 100 µM
